The values that follow come from ChEMBL document CHEMBL4118271, “Synthesis and antitumor activity of novel 6,7,8-trimethoxy N-aryl-substituted-4-aminoquinazoline derivatives” (Bioorg Med Chem Lett, 2018).

pIC50: −log10 of the molar value. Active and inactive are the calls of the source. The calls are words filed in the database; no cut-off is given here. Some results are limits rather than exact numbers.

A word on the pIC50: it is the IC50 on a negative log10 scale, so that one unit is a factor of ten. A high value points to a low IC50.

Test [1] concerns SGC-7901. In words: Anticancer activity against human SGC7901 cells after 72 hrs by MTT assay. In kind it is functional, cell-based. Particulars: SGC-7901, 72 h. A general note: Tetrazolium assays rely on reduction of a dye to a coloured formazan, in cell work by metabolically active cells.
For test [2], the system named is SGC-7901. In words: Induction of morphological changes in human SGC7901 cells assessed as induction of cell break at 1 and 10 uM after 24 to 72 hrs by inverted microscopic analysis. In kind it is functional, cell-based. Summed up: (§1)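 SGC7901 cells were seeded and allowed 24 h to settle, then exposed to 0.1% (v/v) DMSO vehicle, to test agent at 1 or 10 μM, or to epirubicin at 1 or 10 μM. Exposure lasted 24, 48 and 72 h. Morphology (shrinkage, size, apoptotic bodies, breakdown) was then observed microscopically.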

For test [3], the system named is SGC-7901. In words: Anticancer activity against human SGC7901 cells at 1 to 10 uM after 72 hrs by MTT assay. In kind it is functional, cell-based. An outline of the steps: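 Growth inhibition of SGC7901 gastric cancer cells tested at single concentrations of 10 and 1 μM for 72 h, read out by MTT assay. Epirubicin served as the positive control at the same concentrations.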

Test [4] relates to SGC-7901. In words: Induction of morphological changes in human SGC7901 cells at 1 uM after 24 hrs by inverted microscopic analysis. In kind it is functional, cell-based. An outline of the steps:
as §1

Test [5] has as its system SGC-7901. In words: Induction of morphological changes in human SGC7901 cells assessed as induction of cell shrinking at 10 uM after 48 to 72 hrs by inverted microscopic analysis. In kind it is functional, cell-based. An outline of the steps:
as §1

Test [6] deals with SGC-7901. In words: Induction of morphological changes in human SGC7901 cells assessed as reduction in cell size at 10 uM after 48 to 72 hrs by inverted microscopic analysis. In kind it is functional, cell-based. Summed up:
as §1

Test [7] relates to SGC-7901. In words: Antiproliferative activity against human SGC7901 cells assessed as formation of apoptotic bodies at 10 uM after 48 to 72 hrs by inverted microscopic analysis. In kind it is functional, cell-based. Summed up:
as §1

For test [8], the target named is Mitogen-activated protein kinase; ERK1/ERK2 (Homo sapiens) (UniProt P27361+P28482). In words: Inhibition of EGF-induced ERK1/2 phosphorylation in human SGC7901 cells incubated for 30 mins post 10 min EGF stimulation by Western blot analysis. In kind it is cell-based. Summed up:
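SGC7901 cells were grown in RPMI 1640 with 10% serum to 80% confluency and stimulated with 40 ng/ml EGF for 10 min. They were then treated for 30 min with 0.1% (v/v) DMSO or test agent at 1, 10, 20 or 40 μM. Lysates were run on SDS-PAGE and blotted for phospho-ERK1/2, with actin as loading control, ECL detection and densitometry. Three independent experiments were run.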
(A western blot detects proteins with antibodies after separation by electrophoresis.)

Sequence of Mitogen-activated protein kinase; ERK1/ERK2 (Homo sapiens) (P27361 whole entry, looked up): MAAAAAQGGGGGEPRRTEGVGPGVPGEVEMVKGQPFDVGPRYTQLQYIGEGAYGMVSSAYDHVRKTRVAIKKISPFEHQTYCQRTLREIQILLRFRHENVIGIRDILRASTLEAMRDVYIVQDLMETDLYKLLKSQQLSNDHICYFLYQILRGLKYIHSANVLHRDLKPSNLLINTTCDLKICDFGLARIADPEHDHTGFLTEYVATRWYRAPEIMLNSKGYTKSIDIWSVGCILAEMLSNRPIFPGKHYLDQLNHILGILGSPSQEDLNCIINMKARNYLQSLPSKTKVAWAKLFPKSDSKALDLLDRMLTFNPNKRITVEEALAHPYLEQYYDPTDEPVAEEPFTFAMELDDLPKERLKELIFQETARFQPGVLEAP
Sequence of Mitogen-activated protein kinase; ERK1/ERK2 (Homo sapiens) (P28482 whole entry, looked up): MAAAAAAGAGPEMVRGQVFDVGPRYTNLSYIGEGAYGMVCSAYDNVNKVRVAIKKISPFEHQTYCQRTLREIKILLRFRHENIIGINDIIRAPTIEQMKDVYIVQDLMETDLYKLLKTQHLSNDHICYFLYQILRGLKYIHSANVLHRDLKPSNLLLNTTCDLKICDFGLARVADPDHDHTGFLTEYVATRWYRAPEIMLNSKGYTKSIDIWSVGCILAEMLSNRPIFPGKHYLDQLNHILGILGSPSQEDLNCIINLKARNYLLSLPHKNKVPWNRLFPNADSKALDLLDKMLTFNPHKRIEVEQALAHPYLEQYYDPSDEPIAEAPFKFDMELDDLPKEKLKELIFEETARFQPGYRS

With `COc1cc2c(Nc3cc(C(F)(F)F)ccc3F)ncnc2c(OC)c1OC`, the pIC50 in the test on SGC-7901 [1] is 4.99.

In the case of `COc1cc2c(Nc3cccc(Cl)c3F)ncnc2c(OC)c1OC`, the pIC50 in the test with SGC-7901 [1] was < 4.52.

For `COc1cc2c(Nc3ccc(Br)c(Cl)c3F)ncnc2c(OC)c1OC`, the pIC50 in the test with SGC-7901 [1] was 4.82.

On to `COc1cc2c(Nc3cccc(C(F)(F)F)c3)ncnc2c(OC)c1OC`, for which the negative logarithm of the IC50 (pIC50) in the test with SGC-7901 [1] was < 4.52.

Turning to `COc1cc2c(Nc3ccc(C(F)(F)F)cc3)ncnc2c(OC)c1OC`, the pIC50 in the test on SGC-7901 [1] was < 4.52.

In the case of `COc1cc2c(Nc3ccc(F)c(Cl)c3F)ncnc2c(OC)c1OC`, the pIC50 in the test with SGC-7901 [1] is < 4.52.

In turn, `COc1cc2c(Nc3ccc(F)c(Cl)c3)ncnc2c(OC)c1OC` had a pIC50 in the test on SGC-7901 [1] of 5.27.

As to `COc1cccc2c1C(=O)c1c(O)c3c(c(O)c1C2=O)C[C@@](O)(C(=O)CO)C[C@@H]3O[C@H]1C[C@H](N)[C@@H](O)[C@H](C)O1` [EPIRUBICIN], the outcome in the test on SGC-7901 [2] was Active. The pIC50 in the test on SGC-7901 [1] is 5.29.

In the test with SGC-7901 [1], `COc1cc2c(Nc3cc(Br)ccc3F)ncnc2c(OC)c1OC` showed a pIC50 of 4.74.

As for `COc1cc2c(Nc3cccc(Br)c3F)ncnc2c(OC)c1OC`, the pIC50 in the test on SGC-7901 [1] is < 4.52.

Compound `C#Cc1cccc(Nc2ncnc3c(OC)c(OC)c(OC)cc23)c1` showed a pIC50 with SGC-7901 [1] of 5.23.

As for `COc1cc2c(Nc3cccc(I)c3)ncnc2c(OC)c1OC`, in the test with SGC-7901 [1], the pIC50 is 5.06.

Regarding `COc1cc2c(Nc3cccc(F)c3F)ncnc2c(OC)c1OC`, the pIC50 in the test with SGC-7901 [1] is < 4.52.

Turning to `COc1cc2c(Nc3ccc(Br)c(F)c3)ncnc2c(OC)c1OC`, the pIC50 in the test with SGC-7901 [1] was < 4.52.

As for `COc1cc2c(Nc3ccc(B(O)O)cc3)ncnc2c(OC)c1OC`, the outcome with SGC-7901 [3], with SGC-7901 [5], in the test on SGC-7901 [6] and in the test with SGC-7901 [7] was Active. The result in the test with SGC-7901 [4] was inactive. Further, the inhibition result in test [8] was “Dose-dependent effect”. This compound also gave a pIC50 in the test on SGC-7901 [1] of 6.36.
